≈ marks a conversion by molar mass, not a printed value.
What was measured:
[1] = molecular target: T1, Neuropeptide Y receptor type 5 (Homo sapiens, UniProt Q15761); experiment: Antagonist activity at human NPY Y5 receptor expressed in HEK293 cells assessed as inhibition of calcium level by FLIPR assay; format: functional, cell-based
T1 sequence (Q15761 whole entry): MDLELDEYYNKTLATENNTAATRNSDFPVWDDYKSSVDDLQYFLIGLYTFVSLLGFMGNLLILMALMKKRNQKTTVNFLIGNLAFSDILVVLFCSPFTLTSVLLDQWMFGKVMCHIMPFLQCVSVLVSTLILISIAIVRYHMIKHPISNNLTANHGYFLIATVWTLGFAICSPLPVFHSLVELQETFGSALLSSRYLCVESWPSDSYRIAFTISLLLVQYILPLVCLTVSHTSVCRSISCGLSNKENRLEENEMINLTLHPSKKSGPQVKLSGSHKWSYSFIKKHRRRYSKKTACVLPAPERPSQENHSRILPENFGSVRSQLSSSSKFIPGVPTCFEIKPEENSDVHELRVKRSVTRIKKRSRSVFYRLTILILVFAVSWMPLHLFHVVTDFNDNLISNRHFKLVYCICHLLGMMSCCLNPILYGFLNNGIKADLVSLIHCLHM
Summary of the method: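 Functional antagonism measured at the human Y5 receptor stably expressed in HEK293 cells, by FLIPR calcium read-out in 384-well format. Results expressed as fpKi. At least two replicates; each determination within 0.3 log units of the mean.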

Cytochrome P450 1A2 = molecular target: T2, Cytochrome P450 1A2 (Homo sapiens, UniProt P05177); experiment: Inhibition of CYP1A2; format: ADME
T2 sequence (P05177 whole entry): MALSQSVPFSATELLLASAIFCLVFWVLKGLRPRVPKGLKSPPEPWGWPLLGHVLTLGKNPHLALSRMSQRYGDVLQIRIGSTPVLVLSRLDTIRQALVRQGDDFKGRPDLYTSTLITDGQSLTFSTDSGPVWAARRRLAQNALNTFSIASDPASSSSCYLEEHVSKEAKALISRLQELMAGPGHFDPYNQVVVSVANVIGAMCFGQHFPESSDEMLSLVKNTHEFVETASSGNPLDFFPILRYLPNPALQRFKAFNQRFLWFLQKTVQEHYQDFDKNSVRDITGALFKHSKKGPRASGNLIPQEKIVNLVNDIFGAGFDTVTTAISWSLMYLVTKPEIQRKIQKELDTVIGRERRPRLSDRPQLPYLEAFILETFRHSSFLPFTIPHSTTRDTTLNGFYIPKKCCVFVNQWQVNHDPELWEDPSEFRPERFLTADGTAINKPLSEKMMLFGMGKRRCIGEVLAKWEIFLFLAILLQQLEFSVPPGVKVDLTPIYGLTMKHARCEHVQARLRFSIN

[2] = Solubility of the compound by high throughput chemiluminescent nitrogen detection method; format: physicochemical
Cytochrome P450 2C9 = Cytochrome P450 2C9 (Homo sapiens, UniProt P11712); experiment: Inhibition of CYP2C9; format: ADME
Sequence of Cytochrome P450 2C9 (P11712 whole entry): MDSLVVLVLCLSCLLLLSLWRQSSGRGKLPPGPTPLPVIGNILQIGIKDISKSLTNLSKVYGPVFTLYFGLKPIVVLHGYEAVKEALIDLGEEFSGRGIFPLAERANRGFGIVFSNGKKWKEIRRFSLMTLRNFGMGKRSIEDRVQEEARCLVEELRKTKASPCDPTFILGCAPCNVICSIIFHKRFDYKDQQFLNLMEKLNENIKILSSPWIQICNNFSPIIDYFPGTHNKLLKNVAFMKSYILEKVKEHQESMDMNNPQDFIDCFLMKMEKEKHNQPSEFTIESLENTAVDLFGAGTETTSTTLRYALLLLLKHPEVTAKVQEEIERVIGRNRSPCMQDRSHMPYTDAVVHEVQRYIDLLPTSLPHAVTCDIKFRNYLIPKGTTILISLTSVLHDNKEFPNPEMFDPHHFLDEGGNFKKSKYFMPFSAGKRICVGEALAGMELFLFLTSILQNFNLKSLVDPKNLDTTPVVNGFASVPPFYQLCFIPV

[3] = Oral bioavailability in rat at 1 mg/kg, po by cassette dosing; format: ADME, organism-based; conditions: in vivo
Summary of the method: (§1)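 Rats dosed at 0.5 mg/kg iv and 1 mg/kg po.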

Cytochrome P450 3A4 = Cytochrome P450 3A4 (Homo sapiens, UniProt P08684); experiment: Inhibition of CYP3A4; format: ADME
Sequence of Cytochrome P450 3A4 (P08684 whole entry): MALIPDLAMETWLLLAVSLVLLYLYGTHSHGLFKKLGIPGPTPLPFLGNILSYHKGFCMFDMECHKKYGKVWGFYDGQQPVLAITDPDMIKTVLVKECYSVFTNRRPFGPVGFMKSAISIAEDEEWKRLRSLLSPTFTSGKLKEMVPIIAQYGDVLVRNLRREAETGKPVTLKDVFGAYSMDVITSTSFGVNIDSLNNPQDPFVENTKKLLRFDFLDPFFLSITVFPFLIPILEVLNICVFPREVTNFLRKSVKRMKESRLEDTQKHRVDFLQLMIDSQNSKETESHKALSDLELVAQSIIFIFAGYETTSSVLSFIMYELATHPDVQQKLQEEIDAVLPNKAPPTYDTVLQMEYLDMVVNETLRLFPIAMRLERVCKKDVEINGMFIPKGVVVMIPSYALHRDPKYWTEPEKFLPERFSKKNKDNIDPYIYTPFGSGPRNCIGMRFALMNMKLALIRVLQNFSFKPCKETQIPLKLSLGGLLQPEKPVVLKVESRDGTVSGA

[4] = Blood clearance in rat at 0.5 mg/kg, iv and 1 mg/kg, po by cassette dosing; format: ADME, organism-based; summary of the method: as §1
[5] = Ratio of drug level in brain to blood in rat at 0.5 mg/kg, iv after 1 hr by cassette dosing; format: ADME, organism-based; parameters: dose 0.5 mg/kg, route intravenous; conditions: read-out: BBR
Summary of the method: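 Rats dosed at 0.5 mg/kg iv; brain and blood levels taken 1 h after iv dosing.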

Cytochrome P450 2C19 = Cytochrome P450 2C19 (Homo sapiens, UniProt P33261); experiment: Inhibition of CYP2C19; format: ADME
Sequence of Cytochrome P450 2C19 (P33261 whole entry): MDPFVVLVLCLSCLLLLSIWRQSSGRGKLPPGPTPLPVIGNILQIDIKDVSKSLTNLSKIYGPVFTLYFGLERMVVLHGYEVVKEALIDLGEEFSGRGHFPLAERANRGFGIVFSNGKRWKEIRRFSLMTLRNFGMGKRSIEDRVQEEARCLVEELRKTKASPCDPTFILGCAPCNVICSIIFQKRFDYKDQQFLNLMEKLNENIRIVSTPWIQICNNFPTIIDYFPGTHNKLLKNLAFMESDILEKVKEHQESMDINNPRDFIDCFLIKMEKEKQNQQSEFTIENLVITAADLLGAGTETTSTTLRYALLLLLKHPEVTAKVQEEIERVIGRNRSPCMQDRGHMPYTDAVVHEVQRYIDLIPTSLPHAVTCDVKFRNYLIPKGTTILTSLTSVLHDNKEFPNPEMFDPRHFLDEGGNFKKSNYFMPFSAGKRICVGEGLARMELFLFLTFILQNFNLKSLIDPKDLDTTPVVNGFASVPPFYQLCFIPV

[6] = molecular target: Voltage-gated inwardly rectifying potassium channel KCNH2 (Homo sapiens, UniProt Q12809); experiment: Inhibition of human ERG
Sequence of Voltage-gated inwardly rectifying potassium channel KCNH2 (Q12809 whole entry): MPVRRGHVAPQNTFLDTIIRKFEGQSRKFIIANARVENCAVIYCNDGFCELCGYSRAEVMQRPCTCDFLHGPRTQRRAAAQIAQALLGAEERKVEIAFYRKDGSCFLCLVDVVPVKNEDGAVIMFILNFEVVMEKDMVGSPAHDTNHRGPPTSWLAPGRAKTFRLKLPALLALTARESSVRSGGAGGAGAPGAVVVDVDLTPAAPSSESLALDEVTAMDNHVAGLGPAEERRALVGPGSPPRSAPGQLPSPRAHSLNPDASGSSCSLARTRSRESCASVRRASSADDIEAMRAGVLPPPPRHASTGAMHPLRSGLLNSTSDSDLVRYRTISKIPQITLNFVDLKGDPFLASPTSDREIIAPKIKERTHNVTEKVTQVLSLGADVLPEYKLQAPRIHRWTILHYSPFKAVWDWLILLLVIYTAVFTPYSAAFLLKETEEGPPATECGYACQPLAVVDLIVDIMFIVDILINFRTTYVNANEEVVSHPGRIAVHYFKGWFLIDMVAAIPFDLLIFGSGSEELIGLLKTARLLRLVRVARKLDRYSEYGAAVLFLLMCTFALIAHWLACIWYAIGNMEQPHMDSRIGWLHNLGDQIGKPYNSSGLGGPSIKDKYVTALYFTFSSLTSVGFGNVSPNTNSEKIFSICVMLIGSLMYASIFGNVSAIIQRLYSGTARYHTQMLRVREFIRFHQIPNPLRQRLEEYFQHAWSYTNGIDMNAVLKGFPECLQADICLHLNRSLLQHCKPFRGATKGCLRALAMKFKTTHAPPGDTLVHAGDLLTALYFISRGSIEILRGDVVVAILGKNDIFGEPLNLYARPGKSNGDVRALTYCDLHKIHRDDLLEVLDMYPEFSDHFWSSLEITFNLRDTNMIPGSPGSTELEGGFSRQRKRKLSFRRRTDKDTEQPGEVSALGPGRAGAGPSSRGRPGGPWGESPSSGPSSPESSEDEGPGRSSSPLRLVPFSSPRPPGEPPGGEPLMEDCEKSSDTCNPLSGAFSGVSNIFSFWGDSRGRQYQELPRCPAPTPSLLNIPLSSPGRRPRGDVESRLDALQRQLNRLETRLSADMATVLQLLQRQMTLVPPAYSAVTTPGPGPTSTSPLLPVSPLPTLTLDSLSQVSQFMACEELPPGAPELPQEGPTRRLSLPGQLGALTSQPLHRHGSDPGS

Rattus norvegicus = experiment: Whole blood binding in rat at 0.5 mg/kg, iv and 1 mg/kg, po by equilibrium dialysis assay; format: ADME, organism-based; conditions: in vivo
[7] = molecular target: T3, Neuropeptide Y receptor type 2 (Homo sapiens, UniProt P49146); experiment: Antagonist activity at human NPY Y2 receptor expressed in HEK293 cells assessed as inhibition of calcium level by FLIPR assay; format: functional, cell-based
T3 sequence (P49146 whole entry): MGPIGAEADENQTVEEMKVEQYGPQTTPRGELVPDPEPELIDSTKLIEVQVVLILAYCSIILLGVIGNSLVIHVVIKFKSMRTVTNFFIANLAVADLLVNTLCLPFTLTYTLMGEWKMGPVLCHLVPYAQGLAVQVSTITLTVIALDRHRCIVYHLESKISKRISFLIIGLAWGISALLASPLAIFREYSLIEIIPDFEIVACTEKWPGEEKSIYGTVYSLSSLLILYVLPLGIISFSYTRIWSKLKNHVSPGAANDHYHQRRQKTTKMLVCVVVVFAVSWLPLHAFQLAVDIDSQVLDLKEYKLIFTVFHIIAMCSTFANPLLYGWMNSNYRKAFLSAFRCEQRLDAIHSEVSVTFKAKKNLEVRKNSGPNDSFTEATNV

[8] = molecular target: T4, Neuropeptide Y receptor type 1 (Homo sapiens, UniProt P25929); experiment: Antagonist activity at human NPY Y1 receptor expressed in HEK293 cells assessed as inhibition of calcium level by FLIPR assay; format: functional, cell-based
T4 sequence (P25929 whole entry): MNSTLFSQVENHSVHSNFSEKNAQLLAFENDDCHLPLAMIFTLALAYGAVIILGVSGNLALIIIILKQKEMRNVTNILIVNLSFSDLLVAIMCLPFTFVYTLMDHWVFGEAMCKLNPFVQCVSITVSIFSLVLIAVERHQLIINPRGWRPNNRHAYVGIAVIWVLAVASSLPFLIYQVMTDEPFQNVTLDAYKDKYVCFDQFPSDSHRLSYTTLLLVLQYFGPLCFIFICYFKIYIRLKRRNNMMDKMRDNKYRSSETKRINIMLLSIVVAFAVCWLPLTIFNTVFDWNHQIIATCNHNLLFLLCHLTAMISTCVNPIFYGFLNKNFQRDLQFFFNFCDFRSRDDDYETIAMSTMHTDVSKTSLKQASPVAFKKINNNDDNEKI

SMILES | Ki [1] | also measured
O=C(c1ccncc1)N1C[C@@H]2[C@H](CNc3nc(-c4ccccn4)cs3)[C@@H]2C1 | 50.1 nM | –
CC(=O)N1C[C@@H]2[C@H](CNc3nc(-c4ccccn4)cs3)[C@@H]2C1 | 2510 nM | –
CC(C)C(=O)N1C[C@@H]2[C@H](CNc3nc(-c4ccccn4)cs3)[C@@H]2C1 | 2.51 nM | IC50 (Cytochrome P450 1A2): ≥ 7000 nM; solubility [2]: 120 µg/mL (≈ 350 µM); IC50 (Cytochrome P450 2C9): ≥ 7000 nM; bioavailability [3]: 6%; IC50 (Cytochrome P450 3A4): ≥ 7000 nM; clearance [4]: 137 mL/min/kg; Kp at 1 h [5]: 0.7; IC50 (Cytochrome P450 2C19): ≥ 7000 nM
O=C(c1cc(F)cc(F)c1)N1C[C@@H]2[C@H](CNc3nc(-c4ccccn4)cs3)[C@@H]2C1 | 1.58 nM | –
O=C(C1CCOC1)N1C[C@@H]2[C@H](CNc3nc(-c4ccccn4)cs3)[C@@H]2C1 (stereo partly drawn) | 7.94 nM | IC50 (Cytochrome P450 1A2): > 10000 nM; IC50 (Cytochrome P450 2C9): > 10000 nM; IC50 [6]: 2000 nM; bioavailability [3]: 15%; IC50 (Cytochrome P450 3A4): > 10000 nM; clearance [4]: 98 mL/min/kg; Kp at 1 h [5]: < 0.5; Activity (Rattus norvegicus): 74%; IC50 (Cytochrome P450 2C19): > 10000 nM
O=C(C1CCCO1)N1C[C@@H]2[C@H](CNc3nc(-c4ccccn4)cs3)[C@@H]2C1 (stereo partly drawn) | 5.01 nM | –
O=C(C1CCOCC1)N1C[C@@H]2[C@H](CNc3nc(-c4ccccn4)cs3)[C@@H]2C1 | 31.6 nM | –
c1ccc(-c2csc(NC[C@H]3[C@@H]4CNC[C@@H]43)n2)nc1 | 1000 nM | –
CC(C)CN1C[C@@H]2[C@H](CNc3nc(-c4ccccn4)cs3)[C@@H]2C1 | 3.98 nM | –
Cc1cc(C)cc(CN2C[C@@H]3[C@H](CNc4nc(-c5ccccn5)cs4)[C@@H]3C2)c1 | 3.98 nM | –
Fc1cc(F)cc(CN2C[C@@H]3[C@H](CNc4nc(-c5ccccn5)cs4)[C@@H]3C2)c1 | 0.631 nM | –
FC(F)(F)c1ccc(Nc2nc(-c3ccccn3)cs2)cc1 | 15.8 nM | IC50 (Cytochrome P450 1A2): < 100 nM; bioavailability [3]: 30%; Kp at 1 h [5]: 4.2; Ki [7]: > 31600 nM; Ki [8]: > 31600 nM

The next lines start with results.

Ki [1] | SMILES | also measured
12.6 nM | O=C(c1ccccc1)N1C[C@@H]2[C@@H](CNc3nc(-c4ccccn4)cs3)[C@@H]2C1 | –
2.51 nM | O=C(c1ccccc1)N1C[C@@H]2[C@H](CNc3nc(-c4ccccn4)cs3)[C@@H]2C1 | –
1 nM | O=C(c1cccc(F)c1)N1C[C@@H]2[C@H](CNc3nc(-c4ccccn4)cs3)[C@@H]2C1 | –
5.01 nM | O=C(c1cccnc1)N1C[C@@H]2[C@H](CNc3nc(-c4ccccn4)cs3)[C@@H]2C1 | –
1 nM | O=C(Cc1ccccc1)N1C[C@@H]2[C@@H](CNc3nc(-c4ccccn4)cs3)[C@@H]2C1 | –
1 nM | O=C(Cc1ccccc1)N1C[C@@H]2[C@H](CNc3nc(-c4ccccn4)cs3)[C@@H]2C1 | –
0.398 nM | CC(C(=O)N1C[C@@H]2[C@H](CNc3nc(-c4ccccn4)cs3)[C@@H]2C1)c1ccccc1 (stereo partly drawn) | –
0.794 nM | O=C(N1C[C@@H]2[C@H](CNc3nc(-c4ccccn4)cs3)[C@@H]2C1)C1(c2ccccc2)CC1 | –
6.31 nM | O=C(CCc1ccccc1)N1C[C@@H]2[C@@H](CNc3nc(-c4ccccn4)cs3)[C@@H]2C1 | –
0.631 nM | O=C(CCc1ccccc1)N1C[C@@H]2[C@H](CNc3nc(-c4ccccn4)cs3)[C@@H]2C1 | –
5.01 nM | CC(C(=O)N1C[C@@H]2[C@H](CNc3nc(-c4ccccn4)cs3)[C@@H]2C1)C(C)c1ccccc1 (stereo partly drawn) | –
0.794 nM | O=C([C@H]1C[C@@H]1c1ccccc1)N1C[C@@H]2[C@H](CNc3nc(-c4ccccn4)cs3)[C@@H]2C1 | –
1.58 nM | c1ccc(CN2C[C@@H]3[C@H](CNc4nc(-c5ccccn5)cs4)[C@@H]3C2)cc1 | –
1.26 nM | CC(c1ccccc1)N1C[C@@H]2[C@H](CNc3nc(-c4ccccn4)cs3)[C@@H]2C1 (stereo partly drawn) | –

From ChEMBL document CHEMBL1208767, “Synthesis and structure-activity relationship of N-(3-azabicyclo[3.1.0]hex-6-ylmethyl)-5-(2-pyridinyl)-1,3-thiazol-2-amines derivatives as NPY Y5 antagonists” (Bioorg Med Chem Lett, 2010)
